# EBI2 antag = EBI2 (human) antagonism; EBI2 beta-arrestin recruitment, luminescence, 7a,25-OHC stimulated; inhibition, % at 5 µM; P32249; hit rate 0.81% among 360,000; AID 651636; in the data active means inhibition above about 38%;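 further: enzyme fragment complementation signal reports receptor beta-arrestin coupling in cells; 0% = agonist plus DMSO wells and 100% = wells without agonist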
# Target sequence (P32249 whole entry, looked up, the tested form may be a part): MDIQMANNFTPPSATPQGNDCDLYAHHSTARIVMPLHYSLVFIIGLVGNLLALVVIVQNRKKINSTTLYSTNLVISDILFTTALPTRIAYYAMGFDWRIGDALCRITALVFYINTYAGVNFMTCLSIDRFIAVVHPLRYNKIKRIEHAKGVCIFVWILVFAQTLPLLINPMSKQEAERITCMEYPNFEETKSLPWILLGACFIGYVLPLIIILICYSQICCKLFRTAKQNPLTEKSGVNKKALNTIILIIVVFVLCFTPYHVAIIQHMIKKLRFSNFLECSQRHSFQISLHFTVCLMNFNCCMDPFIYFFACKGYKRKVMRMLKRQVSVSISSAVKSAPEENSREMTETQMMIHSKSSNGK
# CXCR6 block = inhibitors of human CXCR6 receptor; O00574; CHO-K1 PathHunter CXCR6 beta-arrestin, luminescence; inhibition, % at 20 µM; hit rate 0.36% among 360,000; AID 602244; in the data active means inhibition above about 34%, passing the limit was not always enough;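 further: antagonist mode with CXCL16 agonist at 10 nM final; 0% = 10 nM CXCL16 with DMSO and 100% = unstimulated wells without agonist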
# CCR6 antag = CCR6 (human) receptor antagonism | AID 493098 | CHO-K1 CCR6 PathHunter beta-arrestin, luminescence, CCL20-stimulated | inhibition, % at 20 µM | P51684 | hit rate 0.49% among 340,000;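 active means compounds whose inhibition of the agonist-driven luminescence signal at 20 µM reaches about 50%, limit read from the data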;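 further: cells stimulated with CCL20 at 14 nM final; plate controls were DMSO with CCL20 for no effect and DMSO without agonist for full effect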
# m5-HT2A agonist = agonists of mouse serotonin 5-HT2A receptor (HTR2A). P35363. CHO-K1 mHTR2A beta-arrestin complementation, luminescence; percent of 30 µM serotonin response. hit rate 0.66% among 360,000. activation, % at 7.6 µM;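 active means activation above a run cutoff, the mean activation of all tested compounds plus 3 SD, cut at about 14% in these data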;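 further: 0% = plate median of compound wells and 100% = 30 µM serotonin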
# APJ agonist = agonists of human APJ apelin receptor. hit rate 0.11% among 330,000. activation, % at 20 µM. CHO-K1 APJ PathHunter beta-arrestin, luminescence; 0% DMSO wells, 100% apelin. AID 2520;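 active means activation more than six SD over the plate average, tested at 20 µM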;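 further: 0% = DMSO alone and 100% = apelin-13 at 10 nM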
#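 Material: CHO-K1 APJ beta-arrestin complementation cell line; Input: cell density 1000 per well; Incubation: compound stimulation 90 min at 25 °C, detection 60 min; Signal: luminescence from split beta-galactosidase complementation, Galacton Star/Emerald II substrate; Controls: DMSO-only wells as negative, 10 nM Apelin-13 as positive control.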
# APJ antagonist = APJ receptor antagonism | inhibition, % at 20 µM | P35414 | CHO-K1 APJ beta-arrestin complementation, luminescence | AID 2521 | hit rate 0.32% among 330,000;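 active means inhibition above about 40% at 20 µM, limit read from the data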;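 further: cells challenged with 10 nM apelin-13 agonist together with compound; plate controls were apelin-13 plus DMSO wells for no effect and DMSO wells lacking apelin-13 for full effect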
# APJ antag conf = confirmation of human APJ apelin receptor antagonists | APJ beta-arrestin recruitment, luminescence, antagonist mode | inhibition, % at 20 µM | hit rate 66% among 950 | shares compounds with APJ antagonist; in the data active means inhibition above about 50%
# * hit, by the source's call; . = not tested or not shown. A selection: hits, their analogues and other compounds. The true share with any hit is near 2.1%.
SMILES,EBI2 antag,CXCR6 block,CCR6 antag,m5-HT2A agonist,APJ agonist,APJ antagonist,APJ antag conf
CN(CCc1ccccn1)C(=O)c1cccnc1Oc1ccccc1,4.2,11.8,3.6,6.0,-1.4,12.8,.
COC(=O)C1Cc2c([nH]c3ccccc23)CN1C(C)=O (stereo unspecified),-1.3,-1.5,-6.5,-2.9,1.0,-18.8,.
Cc1ccc(C(=O)C(SC(C)(C)C)n2cncn2)cc1 (stereo unspecified),-10.8,3.8,8.3,-3.7,-0.5,19.6,.
COc1cccc(/C=C/C(=O)OCC(=O)NC2CCCCCCC2)c1,22.8,5.8,13.0,1.9,-2.1,-7.2,.
O=C(CCC(=O)OCC(=O)c1cccc([N+](=O)[O-])c1)Nc1cccc(Cl)c1Cl,6.5,26.4,61.7*,-0.2,-13.9,40.7*,80.7*
Cc1ncc(CO)c(/C=N/Nc2ccc(C(F)(F)F)cn2)c1O,11.3,48.2*,69.4*,-18.2,-12.4,62.7*,89.3*
CCn1c(-c2ccccc2)ccc(C#N)c1=O,4.5,0.2,5.2,-2.0,-1.4,49.9*,47.4
COc1ccc(NC(=O)CN(C)C(=O)Cc2c[nH]c3ccccc23)cc1,-4.0,-0.4,8.0,7.0,-2.8,3.2,.
Cn1c(=O)n(CC(=O)O)c(=O)c2c1nc1n2CCCN1Cc1ccccc1,-10.2,0.9,3.3,1.3,-0.4,-1.1,.
O=C(CNc1cccc(Cl)c1)c1ccc(Br)cc1,-2.4,36.8,62.4*,0.3,-11.9,68.7*,89.8*
Cc1cc(=O)n2nc(N3CCCC(C(=O)NCc4ccco4)C3)sc2n1 (stereo unspecified),5.3,5.3,-1.7,-1.8,-3.7,49.9*,16.1
COc1cc(/C=C2/SC(=S)N(CC3CCCO3)C2=O)ccc1O (stereo unspecified),7.5,42.0*,73.2*,-6.9,-4.4,47.6*,88.2*
Cc1ccc(O)c(NC(=O)C2=CC(c3cccs3)=NS(=O)(=O)N2C)c1,22.5,-8.1,5.7,-1.9,12.1,-5.4,.
COc1cc(/C=N/NC(=O)C(Cc2c[nH]c3ccccc23)NC(=O)OCc2ccccc2)cc([N+](=O)[O-])c1O (stereo unspecified),17.2,24.2,46.2,1.8,.,.,.
Cc1ccc(C(=O)N/C(=C/c2ccc(-c3cccc([N+](=O)[O-])c3)o2)C(=O)NC(C)(C)C)cc1,-6.2,-5.8,-13.5,12.2,3.1,5.4,.
COC(=O)C1=C(C)N(Cc2ccccc2)C(=NCC(C)C)N[C@H]1c1cccc(F)c1,9.5,2.0,8.1,-0.3,-4.1,48.5*,84.3*
CCC(=O)c1ccc(OCC(O)CN2CCOCC2)cc1 (stereo unspecified),-4.7,-0.4,-4.4,0.6,-1.6,8.6,.
COc1ccc(/C=C/C(=O)NC(=S)Nc2cc([N+](=O)[O-])ccc2O)cc1OC,-7.0,33.3,29.1,0.9,-6.2,42.4*,59.9*
O=C(CNC(=S)NC(=O)c1ccc(F)cc1)c1ccccc1,-3.5,9.0,3.1,-0.4,-1.3,11.4,.
Cc1nc2ccccc2c(=O)n1-c1cccc(NC(=O)c2cccs2)c1,-3.9,-3.3,-1.9,-2.7,12.5,-1.9,.
COc1ccc([C@H]2CC(=O)C=C(c3ccc(Cl)cc3C)C2)cc1,25.2,-10.0,12.2,0.4,-2.0,0.9,.
O=C(O)c1cc(NCc2c(F)cccc2Cl)ccc1N1CCOCC1,-6.4,-3.9,6.8,0.2,-1.4,6.5,.
CC1CN(C(=O)c2cc(S(=O)(=O)N3CCCC3)ccc2Cl)CC(C)O1 (stereo unspecified),-7.0,-1.4,-1.6,-6.2,7.7,12.1,.
CC(C)c1nc(C#N)c(NN)o1,-1.0,18.7,33.1,-6.7,-11.3,42.3*,66.3*
N#C/C(=N\Nc1ccc(S(=O)(=O)N2CCCCCC2)cc1)C(N)=S,11.8,17.2,31.5,1.7,-7.4,48.2*,64.4*
O=C(CNc1ccccc1C(=O)O)c1ccccc1,1.3,68.2*,79.1*,2.7,-14.0,41.1*,149.4*
CN1C[C@@H]2[C@@H]3C(=O)N(C)C(=O)[C@@H]3[C@](C)(C1=O)N2C(=O)c1ccc(Br)cc1,3.0,0.1,-4.1,-1.6,.,.,.

# Source: PubChem
